ChEMBL document CHEMBL1134485, “Diguanidino and "reversed" diamidino 2,5-diarylfurans as antimicrobial agents” (2001)
≈ marks a conversion by molar mass, not a printed value.

How the values were obtained:
Aspergillus fumigatus [1] = experiment: Minimum inhibitory concentration required to inhibit 100% inoculum of Aspergillus fumigatus 168.95; assay type: functional
Candida albicans [2] = experiment: Minimum inhibitory concentration required to inhibit 100% inoculum of Candida albicans 117.00; assay type: functional
Candida albicans [3] = experiment: Minimum inhibitory concentration required to inhibit 100% inoculum of Candida albicans 156.97; assay type: functional
Candida albicans [4] = experiment: Minimum fungicidal concentration against Candida albicans 116.98; assay type: functional
Summary of the method: (§1)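 Yeast MFC: after broth macrodilution (RPMI 1640/MOPS pH 7.0, 0.5 × 10³ to 2.5 × 10³ CFU/mL, 35 °C, 48 h or 72 h for C. neoformans, drug 100 to 0.09 µg/mL), 100 µL from tubes with complete inhibition plated on Sabouraud agar; lowest concentration yielding three or fewer colonies recorded.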

Aspergillus fumigatus [5] = experiment: In vitro minimum fungicidal concentration required to inhibit Aspergillus fumigatus(MFC); assay type: functional
Summary of the method: (§2)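 Mould MFC: 100 µL aliquots from macrodilution tubes (RPMI 1640/MOPS pH 7.0, 0.5 × 10³ to 2.5 × 10³ CFU/mL conidial inoculum, 30 °C, 48-72 h, drug 100 to 0.09 µg/mL) showing complete growth inhibition plated on Sabouraud agar; MFC taken as lowest drug concentration giving three or fewer colonies.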

Candida albicans [6] = experiment: Minimum fungicidal concentration against Candida albicans 117.00; assay type: functional; summary of the method: as §1
Candida albicans [7] = experiment: Minimum fungicidal concentration against Candida albicans 159.95; assay type: functional; summary of the method: as §1
Cryptococcus neoformans [8] = experiment: Minimum inhibitory concentration required to inhibit 100% inoculum of Cryptococcus neoformans H99; assay type: functional
Aspergillus flavus [9] = experiment: Minimum inhibitory concentration required to inhibit 80% inoculum of Aspergillus flavus 141.88; assay type: functional
Aspergillus fumigatus [10] = experiment: Minimum fungicidal concentration against Aspergillus fumigatus 182.99; assay type: functional; summary of the method: as §2
Candida albicans [11] = experiment: Minimum fungicidal concentration against Candida albicans 156.97; assay type: functional; summary of the method: as §1
Candida albicans [12] = experiment: Minimum inhibitory concentration required to inhibit 80% inoculum of Candida albicans 117.00; assay type: functional
Summary of the method: (§3)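 Broth macrodilution following NCCLS M27-T, drug dilutions 100 to 0.09 µg/mL, in RPMI 1640 with glutamine, no bicarbonate, buffered to pH 7.0 with 0.165 M MOPS. Inoculum grown at 35 °C, adjusted to 0.5 × 10³ to 2.5 × 10³ CFU/mL, incubated at 35 °C and read at 48 h. MIC80 is the lowest concentration giving […] visual turbidity relative to the growth-control tube.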

Candida albicans [13] = experiment: Minimum inhibitory concentration required to inhibit 80% inoculum of Candida albicans 149.97; assay type: functional; summary of the method: as §3
Candida albicans [14] = experiment: Minimum inhibitory concentration required to inhibit 80% inoculum of Candida albicans 156.97; assay type: functional; summary of the method: as §3
Aspergillus flavus [15] = experiment: Minimum fungicidal concentration against Aspergillus flavus 194.99; assay type: functional; summary of the method: as §2
Candida albicans [16] = experiment: Minimum inhibitory concentration required to inhibit 100% inoculum of Candida albicans 149.97; assay type: functional
Candida albicans [17] = experiment: Minimum inhibitory concentration required to inhibit 100% inoculum of Candida albicans 126.97; assay type: functional
Candida albicans [18] = experiment: Minimum fungicidal concentration against Candida albicans 126.97; assay type: functional; summary of the method: as §1
Aspergillus fumigatus [19] = experiment: Minimum inhibitory concentration required to inhibit 80% inoculum of Aspergillus fumigatus 165.86; assay type: functional
Aspergillus fumigatus [20] = experiment: Minimum inhibitory concentration required to inhibit 80% inoculum of Aspergillus fumigatus 153.90; assay type: functional
Cryptococcus neoformans [21] = experiment: Minimum fungicidal concentration against Cryptococcus neoformans H99; assay type: functional; summary of the method: as §1
Aspergillus flavus [22] = experiment: Minimum inhibitory concentration required to inhibit 80% inoculum of Aspergillus flavus 194.99; assay type: functional
Candida albicans [23] = experiment: Minimum inhibitory concentration required to inhibit 80% inoculum of Candida albicans 159.95; assay type: functional; summary of the method: as §3
Fusarium solani = experiment: Minimum inhibitory concentration required to inhibit 100% inoculum of Fusarium solani 152.89; assay type: functional
Aspergillus fumigatus [24] = experiment: Antimicrobial activity against Aspergillus fumigatus (MIC); assay type: functional
Aspergillus fumigatus [25] = experiment: Minimum fungicidal concentration against Aspergillus fumigatus 165.86; assay type: functional; summary of the method: as §2
Candida albicans [26] = experiment: Minimum inhibitory concentration required to inhibit 100% inoculum of Candida albicans 159.95; assay type: functional
Aspergillus fumigatus [27] = experiment: Minimum fungicidal concentration against Aspergillus fumigatus 168.95; assay type: functional; summary of the method: as §2
Candida albicans [28] = experiment: Minimum inhibitory concentration required to inhibit 80% inoculum of Candida albicans A39; assay type: functional; summary of the method: as §3

## Cc1ccc(C(=N)Nc2ccc(-c3ccc(-c4ccc(NC(=N)c5ccc(C)cn5)cc4C)o3)c(C)c2)nc1
Aspergillus fumigatus [1]
  MIC: 50 µg/mL (≈ 97.2 µM)
Candida albicans [2]
  MIC: 3.12 µg/mL (≈ 6.06 µM)
Candida albicans [3]
  MIC: 3.15 µg/mL (≈ 6.12 µM)
Candida albicans [4]
  MFC: > 100 µg/mL
Aspergillus fumigatus [5]
  MFC: > 100 µg/mL
Candida albicans [6]
  MFC: 25 µg/mL (≈ 48.6 µM)
Candida albicans [7]
  MFC: 3.12 µg/mL (≈ 6.06 µM)
Cryptococcus neoformans [8]
  MIC: 1.56 µg/mL (≈ 3.03 µM)
Aspergillus flavus [9]
  MIC: 3.12 µg/mL (≈ 6.06 µM)
Aspergillus fumigatus [10]
  MFC: > 100 µg/mL
Candida albicans [11]
  MFC: > 100 µg/mL
Candida albicans [12]
  MIC: 0.78 µg/mL (≈ 1.52 µM)
Candida albicans [13]
  MIC: 0.78 µg/mL (≈ 1.52 µM)
Candida albicans [14]
  MIC: 1.56 µg/mL (≈ 3.03 µM)
Aspergillus flavus [15]
  MFC: > 100 µg/mL
Candida albicans [16]
  MIC: 1.56 µg/mL (≈ 3.03 µM)
Candida albicans [17]
  MIC: 3.12 µg/mL (≈ 6.06 µM)
Candida albicans [18]
  MFC: 3.12 µg/mL (≈ 6.06 µM)
Aspergillus fumigatus [19]
  MIC: 50 µg/mL (≈ 97.2 µM)
Aspergillus fumigatus [20]
  MIC: 3.12 µg/mL (≈ 6.06 µM)
Cryptococcus neoformans [21]
  MFC: > 100 µg/mL
Aspergillus flavus [22]
  MIC: 3.12 µg/mL (≈ 6.06 µM)
Candida albicans [23]
  MIC: 0.79 µg/mL (≈ 1.54 µM)
Fusarium solani
  MIC: 50 µg/mL (≈ 97.2 µM)
Nucleic Acid
  ΔTm: 10.8
Aspergillus fumigatus [24]
  MIC: 10 µg/mL (≈ 19.4 µM)
Aspergillus fumigatus [25]
  MFC: > 100 µg/mL
Candida albicans [26]
  MIC: 1.58 µg/mL (≈ 3.07 µM)
Aspergillus fumigatus [27]
  MFC: > 100 µg/mL
Candida albicans [28]
  MIC: 1.56 µg/mL (≈ 3.03 µM)
